Measured values of several laboratories.
Protocols differ between the studies behind these lines.
Sample: Caco-2

| SMILES | concentration | time | pH | measurement | result |
| --- | --- | --- | --- | --- | --- |
| C[C@H]1O[C@@H](O[C@H]2[C@@H](O)C[C@H](O[C@H]3[C@@H](O)C[C@H](O[C@H]4CC[C@@]5(C)[C@H](CC[C@@H]6[C@@H]5C[C@@H](O)[C@]5(C)[C@@H](C7=CC(=O)OC7)CC[C@]65O)C4)O[C@@H]3C)O[C@@H]2C)C[C@H](O)[C@@H]1O | 5 µM | 2 h | – | Papp A→B | 0.27 ×10⁻⁶ cm/s |
| Cc1c(N(C)C)ccc2cc(C(=O)NS(=O)(=O)c3ccccc3-c3ccccc3)oc12 | 2 µM | 2 h | pH 7.2 | Papp B→A | 14.3 ×10⁻⁶ cm/s |
| O=C(O)c1cn(-c2ccc(-c3ccc(C(=O)N4CCNCC4)cc3)cc2)cc(O)c1=O | – | – | – | Papp A→B | 0.2 ×10⁻⁶ cm/s |
| CCn1cc(C2CC2)c2c(Cc3ccc(C(F)(F)F)nc3)n(C)nc2c1=O | – | – | – | Papp A→B | 38.7 ×10⁻⁶ cm/s |
| N#C[C@@]12C[C@@H]1[C@@H](n1cnc3c(N[C@@H](C4CCC4)C4CC4)nc(I)nc31)[C@H](O)[C@@H]2O | – | – | – | Papp A→B | 5.97 ×10⁻⁶ cm/s |
| CC(C)C[C@H](NC(=O)[C@@H]1COCCCCCC(=O)NCC(=O)N2CCC[C@H]2C(=O)N1)C(=O)[C@@]1(C)CO1 | 10 µM | 2 h | pH 7.4 | Papp A→B | 0.454 ×10⁻⁶ cm/s |
| N#Cc1cc(-c2ccc(C(=O)N3CCNCC3)cc2)ccc1-n1cc(O)c(=O)c(C(=O)O)c1 | – | – | – | Papp A→B | 0.3 ×10⁻⁶ cm/s |
| Cn1nc2c(=O)n(C3CC3)ncc2c1[C@](O)(c1cnc(C(F)(F)F)c(Cl)c1)C(F)(F)F | – | – | – | Papp A→B | 43.4 ×10⁻⁶ cm/s |
| CCCCC(CC)CNC(=N)NC(=N)NCCCCCCNC(=N)NC(=N)NCC(CC)CCCC (stereo not shown) | 5 µM | 2 h | – | Papp B→A | 0.37 ×10⁻⁶ cm/s |
| Cc1c(C(=O)O)ccc2c3n(nc12)[C@@H]1[C@H](C3)N(CC2CC2)[C@@]2(C(=O)Nc3cc(Cl)ccc32)[C@H]1c1cccc(Cl)c1F | – | – | – | Papp A→B | 84 ×10⁻⁶ cm/s |
